{"source": "paper PMC9323481", "about": "(Diabetes, Obesity & Metabolism, 2022)", "format_in_all_cases": "in vivo, human", "key": {"[1]": {"system": "patients with type 2 diabetes and CKD", "assay": "Supine blood pressure and heart rate", "how_it_was_run": "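Vital signs, blood pressure and 24-h pulse rate were safety endpoints, taken as change from baseline. Randomized double-blind design: once-daily morning s.c. test compound titrated 50 μg (4 days), 100 μg (7 days), 200 μg (7 days), 300 μg (14 days), or placebo for 32 days. ANCOVA with baseline as covariate, as-treated population.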"}, "[2]": {"system": "patients with type 2 diabetes and CKD", "assay": "Immunogenicity", "conditions": "serum anti-drug antibody", "how_it_was_run": "(§1)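 Secondary endpoints of a 32-day trial: once-daily morning s.c. dosing titrated through 50 μg for 4 days, 100 μg for 7 days, 200 μg for 7 days and 300 μg for 14 days. Pharmacokinetic parameters and anti-drug antibody titre were summarized with descriptive statistics only.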"}, "Pharmacokinetics": {"assay": "Pharmacokinetics", "conditions": "repeat daily s.c. administration 50-300 μg; plasma", "how_it_was_run": "as §1"}, "[3]": {"system": "patients with type 2 diabetes and CKD", "assay": "Treatment-emergent adverse events", "how_it_was_run": "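Incidence of adverse events and serious adverse events during 32 days of once-daily s.c. dosing (titrated 50→100→200→300 μg) or placebo. Clinically significant hypoglycaemia was defined as capillary or venous plasma glucose <54 mg/dl (3.0 mmol/L). Safety analyses used the as-treated population with descriptive statistics.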"}, "[4]": {"system": "patients with type 2 diabetes and CKD", "assay": "Clinical chemistry and eGFR percent change", "conditions": "baseline to day 32"}, "[5]": {"system": "patients with type 2 diabetes and CKD on insulin ≥20 units per day", "assay": "Total daily insulin dose", "conditions": "participants on insulin ≥20 units per day; range –194, 20; placebo 0.0, p = .073", "how_it_was_run": "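Exploratory endpoint: change in total daily insulin dose from baseline to end of dosing, in participants on ≥20 units/day. Randomization was stratified by insulin dose (≥20 vs <20 units/day). Dosing was once-daily s.c., titrated 50-300 μg over 32 days, against placebo. Analysed by two-sample t-test with unequal variance and Satterthwaite approximation.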"}, "[6]": {"system": "patients with type 2 diabetes and CKD", "assay": "UACR and eGFR", "how_it_was_run": "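Exploratory endpoints: change from baseline in mean urinary albumin-to-creatinine ratio (UACR) and eGFR. Dosing was randomized, double-blind, once-daily s.c., titrated 50-300 μg over 32 days, against placebo. Change in UACR was analysed by t-test with unequal variance. Continuous endpoints were analysed by ANCOVA with baseline as covariate, intent-to-treat population.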"}, "[7]": {"system": "patients with type 2 diabetes and CKD", "assay": "Continuous glucose monitoring", "how_it_was_run": "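Double-blind, placebo-controlled, once-daily s.c. dosing titrated 50→100→200→300 μg over 32 days. Continuous glucose monitoring gave the percentage of time with interstitial glucose in the target range of 70-180 mg/dl (3.9-10 mmol/L) over a 7-day period, at baseline and in the final week of treatment. Change analysed by Wilcoxon rank-sum test, intent-to-treat population.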"}, "[8]": {"system": "patients with type 2 diabetes and CKD", "assay": "Fasting plasma glucose and HbA1c", "conditions": "s.c. once daily, 50-300 μg; for Change in LS mean fasting plasma glucose from baseline to day 32: 32 days"}, "[9]": {"system": "patients with type 2 diabetes and CKD", "assay": "Bodyweight", "conditions": "p < .001", "how_it_was_run": "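Randomized 1:1, double-blind; test compound or placebo given s.c. once daily each morning. Test compound dose titration: 50 μg for 4 days, 100 μg for 7 days, 200 μg for 7 days, then 300 μg for 14 days. Percentage and absolute change in bodyweight from baseline, intent-to-treat population. ANCOVA with treatment as fixed factor and baseline as covariate.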"}}, "data": [{"substance": "cotadutide", "values": [{"measurement": "Increase in LS mean heart rate from baseline to day 32", "setting": "[1]; placebo 3.14, p < .001", "result": 14.13, "unit": "beats per minute"}, {"measurement": "Increase in LS mean supine diastolic blood pressure from baseline to day 32", "setting": "[1]; placebo 3.40, p = .421", "result": 0.57, "unit": "mmHg"}, {"measurement": "Increase in LS mean supine systolic blood pressure from baseline to day 32", "setting": "[1]; placebo 8.69, p = .144", "result": 1.44, "unit": "mmHg"}, {"measurement": "Treatment-boosted ADA response", "setting": "[2]", "result": "No participants"}, {"measurement": "Exposure at Ctrough with dose", "setting": "Pharmacokinetics", "result": "linear increased exposure"}, {"measurement": "Mild/moderate adverse events, participants", "setting": "[3]; abstract, placebo 35.0%", "result": 71.4, "unit": "%"}, {"measurement": "Treatment-emergent adverse event: Any", "setting": "[3]; n = 21, as-treated, placebo 13 (65.0)", "result": "20 (95.2) n (%)"}, {"measurement": "Treatment-emergent adverse event: Hypoglycaemia", "setting": "[3]; n = 21, clinically significant, capillary or venous plasma glucose <54 mg/dl (3.0 mmol/L), placebo 1 (5.0)", "result": "3 (14.3) n (%)"}, {"measurement": "Treatment-emergent adverse event: Decreased appetite", "setting": "[3]; n = 21, placebo 0", "result": "3 (14.3) n (%)"}, {"measurement": "Treatment-emergent adverse event: Diarrhoea", "setting": "[3]; n = 21, placebo 0", "result": "5 (23.8) n (%)"}, {"measurement": "Treatment-emergent adverse event: Flatulence", "setting": "[3]; n = 21, placebo 0", "result": "2 (9.5) n (%)"}, {"measurement": "Treatment-emergent adverse event: Leading to death (no. patients)", "setting": "[3]; n = 21, placebo 0", "result": "1 (4.8) n (%)"}, {"measurement": "Treatment-emergent adverse event: Serious related to cotadutide", "setting": "[3]; n = 21, placebo 0", "result": "1 (4.8) n (%)"}, {"measurement": "Treatment-emergent adverse event: Dizziness", "setting": "[3]; n = 21, placebo 1 (5.0)", "result": "2 (9.5) n (%)"}, {"measurement": "Treatment-emergent adverse event: Dyspepsia", "setting": "[3]; n = 21, placebo 1 (5.0)", "result": "5 (23.8) n (%)"}, {"measurement": "Treatment-emergent adverse event: Leading to study discontinuation (no. patients)", "setting": "[3]; n = 21, placebo 1 (5.0)", "result": "2 (9.5) n (%)"}, {"measurement": "Treatment-emergent adverse event: Vomiting", "setting": "[3]; n = 21, placebo 1 (5.0)", "result": "6 (28.6) n (%)"}, {"measurement": "Treatment-emergent adverse event: Headache", "setting": "[3]; n = 21, placebo 2 (10.0)", "result": "2 (9.5) n (%)"}, {"measurement": "Treatment-emergent adverse event: Nasopharyngitis", "setting": "[3]; n = 21, placebo 2 (10.0)", "result": "3 (14.3) n (%)"}, {"measurement": "Treatment-emergent adverse event: Serious (no. patients)", "setting": "[3]; n = 21, placebo 2 (10.0)", "result": "2 (9.5) n (%)"}, {"measurement": "Treatment-emergent adverse event: Nausea", "setting": "[3]; n = 21, placebo 4 (20.0)", "result": "9 (42.9) n (%)"}, {"measurement": "Treatment-emergent adverse event: Any related to cotadutide", "setting": "[3]; n = 21, placebo 7 (35.0)", "result": "15 (71.4) n (%)"}, {"measurement": "AEs of severe hypoglycaemia", "setting": "[3]; whole study", "result": "no recorded AEs"}, {"measurement": "Trends or shifts from baseline in serum chemistry", "setting": "[4]", "result": "no clinically meaningful trends or shifts"}, {"measurement": "Median absolute change in total daily insulin dose from baseline to day 32", "setting": "[5]", "result": "–16.0 units per day"}, {"measurement": "LS mean change in eGFR", "setting": "[6]; 90% CI –1.29, 3.62, placebo –1.10, p = .268", "result": 1.17, "unit": "ml/min/1.73 m^2"}, {"measurement": "Change in LS mean UACR from baseline to day 33", "setting": "[6]; all participants, placebo 5.43%, not significant", "result": "–7.65%"}, {"measurement": "Mean percentage of time within target range over a 7-day period", "setting": "[7]; 100 μg dose period, placebo 48.57%", "result": 75.82, "unit": "%"}, {"measurement": "Mean percentage of time within target range over a 7-day period", "setting": "[7]; 200 μg dose period, placebo 54.99%", "result": 78.69, "unit": "%"}, {"measurement": "Mean percentage of time within target range over a 7-day period", "setting": "[7]; 300 μg dose period, placebo 40.66%", "result": 78.18, "unit": "%"}, {"measurement": "Time in clinically significant hypoglycaemia (glucose <54 mg/dl or <3.0 mmol/L)", "setting": "[7]; CGM, entire dosing period, placebo 0.66%, p = .010", "result": 2.01, "unit": "%"}, {"measurement": "Time in hypoglycaemia (glucose <70 mg/dl or <3.9 mmol/L)", "setting": "[7]; CGM, entire dosing period, placebo 2.73%, p = .061", "result": 6.07, "unit": "%"}, {"measurement": "Time in hyperglycaemia (glucose >180 mg/dl or 10 mmol/L)", "setting": "[7]; CGM, entire dosing period, placebo 37.39%, p = .001", "result": 10.50, "unit": "%"}, {"measurement": "Change in LS mean fasting plasma glucose from baseline to day 32", "setting": "[8]; placebo 0.03", "result": 1.09, "unit": "mmol/L"}, {"measurement": "Change in LS mean fasting plasma glucose from baseline to day 32", "setting": "[8]; placebo +0.60, p = .089", "result": "–19.55 mg/dl"}, {"measurement": "Change in LS mean HbA1c from baseline to day 32", "setting": "[8]; placebo +0.01%, p < .001", "result": "–0.65%"}, {"measurement": "LS mean change in absolute bodyweight from baseline to day 33", "setting": "[9]; 90% CI –4.2, –2.62, placebo –0.13 kg", "result": "–3.41 kg"}, {"measurement": "LS mean percentage change in bodyweight from baseline to day 33", "setting": "[9]; 90% CI –4.55, –2.83, placebo –0.21%", "result": "–3.69%"}]}]}
